An excerpt weighted towards active compounds, which were near 0.74% of everything screened.
ARFGAP1 inhibitor: inhibits rat ARF GTPase activating protein 1. Arfgap1-stimulated ARF1 GTP hydrolysis, GDP FP detection. inhibition, % at 16.5 µM. actives 0.26% (n = 360,000);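 active = inhibition above a per-plate limit, mean inhibition of low control wells plus 3 SD, cut at about 25% in these data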;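 note: 0% = DMSO wells with enzyme and 100% = wells lacking Arfgap1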
Target sequence (Q62848 1-136 limits assumed): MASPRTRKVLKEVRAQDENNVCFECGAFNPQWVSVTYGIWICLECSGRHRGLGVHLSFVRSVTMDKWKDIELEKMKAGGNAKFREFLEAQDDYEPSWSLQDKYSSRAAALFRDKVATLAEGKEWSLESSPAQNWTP
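Material: rat Arfgap1 catalytic domain, aa 1-136; also added: human ARF1(Δ1-17)-GTP substrate; compound dosing: one concentration, 16.5 µM, DMSO 1.26%; incubation: GTP hydrolysis reaction 2 h at 25 °C; measured by: Tracer-displacement fluorescence polarization with EDTA stop, 620/688 nm; evaluation: % inhibition from polarization; repeats: one replicate per compound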
DDE Tn7 FP inh: disrupts Tn7 cyclic peptide binding to fibrin D-Dimer-E complex; P02675; FP displacement of FITC-Tn7 peptide from fibrin DD(E); 0% = median of compound wells per plate; inhibition, % at 8.3 µM; actives 0.13% (n = 370,000); AID 720508;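 active = inhibition above the mean of compounds falling within the control limits plus 3 SD of them, cut at about 14% in these data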;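 note: 0% = plate median of compound wells and 100% = 10 µM Aha-Tn7 peptide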
Target sequence (P02675 whole entry, looked up): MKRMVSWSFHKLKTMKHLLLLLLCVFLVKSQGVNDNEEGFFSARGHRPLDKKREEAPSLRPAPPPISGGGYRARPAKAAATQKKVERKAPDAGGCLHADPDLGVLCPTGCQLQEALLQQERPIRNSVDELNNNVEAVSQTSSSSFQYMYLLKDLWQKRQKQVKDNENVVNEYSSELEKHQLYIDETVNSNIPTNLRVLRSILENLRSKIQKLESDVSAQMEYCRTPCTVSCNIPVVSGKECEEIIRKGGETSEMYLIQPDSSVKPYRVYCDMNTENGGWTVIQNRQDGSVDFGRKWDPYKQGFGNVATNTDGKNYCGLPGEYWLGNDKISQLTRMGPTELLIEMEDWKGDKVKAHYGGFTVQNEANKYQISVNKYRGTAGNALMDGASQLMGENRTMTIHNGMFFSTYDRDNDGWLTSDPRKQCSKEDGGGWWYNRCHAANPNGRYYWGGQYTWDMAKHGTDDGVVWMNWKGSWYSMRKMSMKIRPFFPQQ
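Measure: % inhibition scaled between sample-field median and high-control FP; Test system: human fibrin DD(E); Quantity: 2 µM final DD(E) protein; Doses: one dose, 8.3 µM nominal; Schedule: compound with protein 10 min, then 3 h after probe, room temperature; Detection: fluorescence polarization; Medium: Tris buffer with calcium and detergent, pH 7.8.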
ASAP1 inh: ASAP1 ArfGAP inhibition | ASAP1-stimulated ARF1 GTP hydrolysis, GDP FP detection | inhibition, % at 16.5 µM | actives 0.19% (n = 360,000) | AID 624377; in the data active = inhibition above about 25%;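 note: 0% = vehicle with enzyme and substrate and 100% = no enzyme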
Tn6 DDE FP: inhibitors of Tn6 peptide binding to human fibrin DD(E); P02675; Fibrin DD(E) TRITC-Tn6 fluorescence polarization displacement; inhibition, % at 8.3 µM; actives 0.21% (n = 370,000); AID 720509;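 active = inhibition above a per-campaign cutoff: mean of compounds within control limits plus 3 SD, cut at about 15% in these data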;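 note: 0% = median of all compound wells on the plate and 100% = blocking peptide control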
ARFGAP1 confirm: confirmation of rat ARFGAP1 inhibitors | shares compounds with ARFGAP1 inhibitor | ARFGAP1-stimulated ARF1 GTP hydrolysis, GDP tracer FP | actives 30% (n = 890) | inhibition, % at 16.5 µM | AID 651608;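 active = average inhibition over triplicates above the hit cutoff set in the earlier primary screen, cut at about 25% in these data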;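 note: 0% = Arfgap1 plus ARF1-GTP with DMSO and 100% = wells lacking Arfgap1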
An asterisk follows results filed as active; · = no result given.

SMILES	ARFGAP1 inhibitor	DDE Tn7 FP inh	ASAP1 inh	Tn6 DDE FP	ARFGAP1 confirm
O=C(Nc1nc2ccc(SC(F)F)cc2s1)c1ccc(NS(=O)(=O)c2ccc(F)c(F)c2)cc1	25.9*	-0.4	19.2	-0.8	29.8*
Cc1ccc(S(=O)(=O)n2nc(-c3cccnc3)nc2N)cc1	8.4	-3.5	-7.1	-3.0	·
O=C(N/N=C/c1ccc2c(c1)OCO2)c1ccc(NC(=O)c2ccc(F)cc2)cc1	24.7*	1.8	16.4	-14.1	14.6
Cc1cc(C)n2c(SCC(C)C)nnc2n1	-11.2	10.7	5.9	4.6	·
O=C(CSc1nnc(SCc2cccc3ccccc23)s1)N/N=C/c1c[nH]c2ccccc12	31.5*	-13.5	-2.5	-6.4	16.8
Cc1cccc(-c2cccc3c4c([nH]c23)[C@@H]2C[C@H](N(C)C(=O)Nc3ccccc3C)[C@H]([C@H](C)O)C(=O)N2CC4)c1	·	-4.0	·	-6.1	·
COCCCN1C(=O)[C@H](CC(=O)NCCCCc2ccccc2)[C@]2(C(=O)OC)CCCCC=C12	·	-1.0	·	-1.3	·
O=[N+]([O-])c1cccc(-n2cc3ccc([N+](=O)[O-])cc3n2)c1	40.1*	2.5	18.1	-3.6	44.8*
CCC(NC(=O)c1ccc2c(ccn2Cc2cccc(-c3ccc(C(=O)O)cc3)c2)c1)c1ccccc1 (stereo unspecified)	·	-7.7	·	-5.1	·
COc1ccccc1NS(=O)(=O)c1cc(C(=O)NCC(c2ccco2)N(C)C)ccc1C (stereo unspecified)	-0.8	3.1	2.5	0.4	·
C=CCN1C(=O)[C@@H](CC(=O)NCC23CC4CC(CC(C4)C2)C3)[C@]2(C(=O)OCC)CCCCC/C=C/12	·	7.1	·	4.2	·
CCOc1ccc(-n2c(SCc3ccc([N+](=O)[O-])cc3)nnc2-c2ccccc2)cc1	33.4*	1.9	6.0	-5.4	-2.1
O=C(C(=Cc1ccc(O)cc1)c1ccccc1)c1ccccc1	23.2	-5.5	2.8	-6.7	·
CCOC(=O)C1CCN(C(=O)c2ccc(OC)cc2OC)CC1	29.3*	-0.9	9.3	3.8	1.9
COc1cc(C#Cc2c(-c3cncn3C)n(C)c3ccc(-c4ccc5cc[nH]c5c4)cc23)cc(OC)c1	31.8*	7.1	20.8	2.8	21.2
O=C(c1ccc(Cl)c(Cl)c1)N1CCN(c2ccnc3cc(Cl)ccc23)CC1	·	4.2	·	-3.0	·
Cc1ccccc1N1CCN(CCCCN2C(=O)C3CCCN3C2=O)CC1 (stereo unspecified)	2.1	-8.3	-11.8	9.6	·
FC(F)(F)c1cc(CCN2C(=S)NC[C@@H]2Cc2ccccc2)cc(C(F)(F)F)c1	14.8	2.7	-5.5	4.2	·
COc1ccc(S(=O)(=O)N2CCCCCC2)cc1NC(=O)c1c2c(nc3ccccc13)CCN(Cc1ccccc1)C2	10.6	-2.9	3.3	-2.5	·
COc1cc2c(cc1OC)C(C)N(C(=O)c1cc3c(s1)-c1ccccc1OC3)CC2 (stereo unspecified)	24.8*	-2.6	3.8	-10.1	5.4
Brc1ccc(-c2nc3ccccc3s2)s1	-1.5	2.6	-13.2	-4.5	·
Clc1cccc(CN2CCN(Cc3ccco3)CC2)c1	24.7*	-2.7	1.6	1.7	-5.0
CCOc1ccc(CCN2C(=S)N([C@@H](Cc3ccc(O)cc3)CN3CCC[C@@H]3CN3C(=S)NC[C@@H]3Cc3ccc(O)cc3)C[C@@H]2Cc2ccc(O)cc2)cc1	25.8*	-6.3	12.5	1.8	10.1
O=C(NC1CCCCN(Cc2cccc(Cl)c2)C1=O)c1cccc(C(F)(F)F)c1 (stereo unspecified)	·	-0.7	·	-4.2	·
COc1cc(C(O)c2nc(-c3cc4ccccc4o3)cs2)ccc1F (stereo unspecified)	28.4*	-4.2	17.4	-4.4	7.0
SMILES	ARFGAP1 inhibitor	DDE Tn7 FP inh	ASAP1 inh	Tn6 DDE FP	ARFGAP1 confirm
COc1ccc(CCN2C(=O)NC(NC(=O)CC(C)C)(C(F)(F)F)C2=O)cc1OC (stereo unspecified)	27.8*	1.2	-14.4	4.1	-3.1
Cc1ccc2nc(SCC(=O)N3CCCC3)nc(=O)n2c1	60.8*	-7.2	21.1	-1.4	43.5*
NC1=NC[C@H](Cc2ccccc2)N1CCc1cc(C(F)(F)F)cc(C(F)(F)F)c1	25.5*	3.1	5.9	0.1	1.6
C[C@H](O)[C@@H]1CN2CCc3ccc(N4CCOCC4)cc3[C@@H]2C[C@@H]1N(C)C(=S)NCCc1ccccc1	·	-6.7	·	-2.3	·
Cc1[nH][nH]c(=O)c1C(c1ccc(-c2ccc(F)cc2)o1)c1c(C)[nH][nH]c1=O	17.2	-7.5	-0.6	-4.1	·
Cc1ccc(C(=O)Nc2cccc(C(F)(F)F)c2)cc1NC(=O)c1c[nH]c2cc(C(F)(F)F)ccc2c1=O	-0.4	-1.8	-4.0	-5.0	·
C=CCNc1nc(NCc2cccc(OC)c2)c2sc(-c3ccccc3)cc2n1	26.3*	2.5	14.2	-2.1	26.4*
COc1ccc(OC)c(NC(=O)C2(C)CCN2Cc2ccccc2Cl)c1 (stereo unspecified)	25.1*	-3.6	-7.2	-0.6	5.9
CCCC/C=C1/[C@H](CC)N(C)C2=N[C@@H](c3ccccc3)CC(=O)N21	·	1.9	·	0.8	·
Cc1cc(S(=O)(=O)Nc2cccnc2)c(C)s1	25.4*	3.5	-8.1	-7.3	8.0
CC(C)N1CCN(Cc2ccc(-c3ccccc3Cl)o2)CC1CCO (stereo unspecified)	29.1*	5.8	-11.2	-4.6	7.9
O=C(/C=C/c1ccccc1)Nc1nc(-c2ccncc2)cs1	34.7*	2.2	3.9	6.8	62.4*
O=C(NC1CCCCN(Cc2cccc(Cl)c2)C1=O)c1ccc(COc2ccccc2)cc1 (stereo unspecified)	·	3.1	·	-2.0	·
COc1ccc2c(c1)CN1CN(Cc3ccc(F)cc3)S(=O)(=O)CC21 (stereo unspecified)	·	2.7	·	4.3	·
COc1ccc(C(=O)N2CCC(C)(C(=O)O)C2)c(OC)c1 (stereo unspecified)	25.6*	0.0	4.1	-4.1	-5.5
COc1ccc(NC(=O)C(=O)NCCC2CCCCN2S(=O)(=O)c2ccc(F)cc2)cc1 (stereo unspecified)	27.6*	-2.8	14.7	5.2	3.2
COc1cc(C(C#N)N2CCC(c3ccccc3)=N2)ccc1O (stereo unspecified)	27.0*	-1.5	-11.9	-6.0	-3.5
CC(C)(N[C@@H](Cc1ccccc1)C(=O)NCCc1c[nH]c2ccccc12)C(=O)NC1CCCCC1	·	-2.5	·	0.2	·
FC(F)(F)c1ccc2nc(CNc3nc(N4CCOCC4)nc4c3ncn4-c3ccsc3)[nH]c2c1	·	1.0	·	-0.7	·
COC(=O)C1CN(Cc2cn(Cc3ccc(Cl)cc3)nn2)CCS(=O)(=O)N1Cc1ccccc1 (stereo unspecified)	·	-14.8	·	-3.0	·

High-throughput results deposited in PubChem BioAssay by The Scripps Research Institute Molecular Screening Center.
